Measurements from ChEMBL document CHEMBL1165950, “Design and synthesis of new potent anticancer pyrazoles with high FLT3 kinase inhibitory selectivity” (Bioorg Med Chem, 2010).

Key:
Assay type in all cases: functional
SK-OV-3 [1] = test: Cytotoxicity against human SKOV3 cells assessed as cell growth at 100 nM after 48 hrs by sulforhodamine B assay; conditions: SK-OV-3, 48 h, read-out: Activity
OVCAR-5 [2] = test: Cytotoxicity against human OVCAR5 cells assessed as cell growth at 100 nM after 48 hrs by sulforhodamine B assay; conditions: OVCAR-5, 48 h, read-out: Activity
K562 = test: Cytotoxicity against human K562 cells assessed as cell growth at 10 uM after 48 hrs by sulforhodamine B assay; conditions: K562, 48 h, read-out: Activity
TK-10 = test: Growth inhibition of human TK10 cells after 48 hrs by sulforhodamine B assay; conditions: TK-10, 48 h; for CC50: read-out: LC50 (the source's name)
Outline: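 NCI 60-cell screen, five-dose mode. Cells grown in RPMI 1640 with 5% FBS and 2 mM L-glutamine and plated at 5000-40,000 cells/well according to doubling time. After 24 h preincubation, a Tz plate was TCA-fixed. Five concentrations (10-fold or 1/2 log dilutions) were applied for 48 h at 37 °C. SRB staining read at 515 nm. IC50 taken from [(Ti-Tz)/(C-Tz)]×100 = 50.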

A498 = test: Cytotoxicity against human A498 cells assessed as cell growth at 10 uM after 48 hrs by sulforhodamine B assay; conditions: A498, 48 h, read-out: Activity
Outline: (§1)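 NCI-60 five-dose screen. Cells were grown in RPMI 1640 with 5% FBS and 2 mM L-glutamine, plated at 5000–40,000 cells/well and preincubated for 24 h. Time-zero plates were TCA-fixed. DMSO-solubilized drug was added at five concentrations (10-fold or ½-log serial dilutions) for 48 h at 37 °C, 5% CO2. Cells were TCA-fixed, stained with 0.4% SRB and read at 515 nm. Percent growth used time-zero, control and test absorbances.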

HOP-62 = test: Cytotoxicity against human HOP62 cells assessed as cell growth at 10 uM; conditions: read-out: Activity
Outline: (§2)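 Single-dose NCI-60 screen at 10 µM. Cells were grown in RPMI 1640 with 5% FBS and 2 mM L-glutamine, then treated for 48 h at 37 °C. Protein was measured by SRB staining with absorbance at 515 nm. Percentage growth was recorded, and inhibition percentage was calculated as 100 minus growth percentage.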

M14 = test: Cytotoxicity against human M14 cells assessed as cell growth at 10 uM after 48 hrs by sulforhodamine B assay; conditions: M14, 48 h, read-out: Activity
EKVX = test: Growth inhibition of human EKVX cells after 48 hrs by sulforhodamine B assay; conditions: for CC50: read-out: LC50 (the source's name)
Outline: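 NCI five-dose SRB assay in RPMI 1640 with 5% FBS and 2 mM L-glutamine. Cells were preincubated 24 h, then exposed 48 h at 37 °C to five concentrations (10-fold or half-log serial dilutions from DMSO stocks). TCA fixation, SRB staining, and absorbance at 515 nm followed. IC50 was taken where [(Ti−Tz)/(C−Tz)]×100 = 50, with Tz as time-zero cell density.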

NCI-H322M [3] = test: Cytotoxicity against human NCI-H322M cells assessed as cell growth at 10 uM; conditions: read-out: Activity
Outline: (§3)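 NCI-60 screen: cells grown in RPMI 1640 with 5% FBS and 2 mM L-glutamine, plated at 5000–40,000 cells/well according to doubling time, and preincubated 24 h at 37 °C, 5% CO2. The single 10 µM dose (DMSO stock) was added, then incubated 48 h. Cells were TCA-fixed and stained with 0.4% SRB, read at 515 nm, and growth % calculated against time-zero and control plates.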

OVCAR-5 [4] = test: Cytotoxicity against human OVCAR5 cells assessed as cell growth at 10 uM after 48 hrs by sulforhodamine B assay; conditions: OVCAR-5, 48 h, read-out: Activity
SF-295 = test: Cytotoxicity against human SF295 cells assessed as cell growth at 0.001 uM after 48 hrs by sulforhodamine B assay; conditions: SF-295, 48 h, read-out: Activity
UACC-257 = test: Cytotoxicity against human UACC257 cells assessed as cell growth at 10 uM; conditions: read-out: Activity; outline: as §3
BT-549 [5] = test: Cytotoxicity against human BT549 cells assessed as cell growth at 1 uM after 48 hrs by sulforhodamine B assay; conditions: BT-549, 48 h, read-out: Activity; outline: as §1
SNB-75 = test: Cytotoxicity against human SNB75 cells assessed as cell growth at 10 uM; conditions: read-out: Activity; outline: as §3
SK-MEL-2 = test: Cytotoxicity against human SK-MEL-2 cells assessed as cell growth at 0.001 uM after 48 hrs by sulforhodamine B assay; conditions: SK-MEL-2, 48 h, read-out: Activity
SK-OV-3 [6] = test: Cytotoxicity against human SKOV3 cells assessed as cell growth at 0.01 uM after 48 hrs by sulforhodamine B assay; conditions: SK-OV-3, 48 h, read-out: Activity
Malme-3M = test: Cytotoxicity against human MALME-3M cells assessed as cell growth at 10 uM; conditions: read-out: Activity; outline: as §3
SF-539 = test: Cytotoxicity against human SF539 cells assessed as cell growth at 10 uM after 48 hrs by sulforhodamine B assay; conditions: SF-539, 48 h, read-out: Activity
OVCAR-4 = test: Cytotoxicity against human OVCAR4 cells assessed as cell growth at 10 uM; conditions: read-out: Activity; outline: as §3
NCI-H322M [7] = test: Cytotoxicity against human NCI-H322M cells assessed as cell growth at 10 uM after 48 hrs by sulforhodamine B assay; conditions: read-out: Activity
UO-31 = test: Cytotoxicity against human UO31 cells assessed as cell growth at 100 nM after 48 hrs by sulforhodamine B assay; conditions: UO-31, 48 h, read-out: Activity
[8] = Growth inhibition of human NCI60 cells at 10 uM after 48 hrs by sulforhodamine B assay relative to control; conditions: NCI60, 48 h, read-out: GI
Outline: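 Single-dose NCI screen at 10 µM across the 60-line panel, 48 h exposure at 37 °C after a 24 h preincubation. Adherent cells were fixed with cold TCA and stained with 0.4% SRB, and absorbance was read at 515 nm. Inhibition % was taken as 100 minus growth %, and the mean across all lines was reported.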

OVCAR-3 = test: Cytotoxicity against human OVCAR-3 cells assessed as cell growth at 100 nM after 48 hrs by sulforhodamine B assay; conditions: OVCAR-3, 48 h, read-out: Activity
BT-549 [9] = test: Cytotoxicity against human BT549 cells assessed as cell growth at 100 nM after 48 hrs by sulforhodamine B assay; conditions: BT-549, 48 h, read-out: Activity; outline: as §1
ACHN = test: Cytotoxicity against human ACHN cells assessed as cell growth at 10 uM; conditions: read-out: Activity; outline: as §2
HOP-92 = test: Cytotoxicity against human HOP92 cells assessed as cell growth at 0.01 uM after 48 hrs by sulforhodamine B assay; conditions: HOP-92, 48 h, read-out: Activity
SN12C = test: Cytotoxicity against human SN12C cells assessed as cell growth at 0.001 uM after 48 hrs by sulforhodamine B assay; conditions: read-out: Activity
BT-549 [10] = test: Cytotoxicity against human BT549 cells assessed as cell growth at 10 uM; conditions: read-out: Activity; outline: as §2
SK-MEL-28 = test: Cytotoxicity against human SK-MEL-28 cells assessed as cell growth at 0.01 uM after 48 hrs by sulforhodamine B assay; conditions: SK-MEL-28, 48 h, read-out: Activity

SMILES | growth at 0.1 µM (SK-OV-3 [1]) [%] | growth at 0.1 µM (OVCAR-5 [2]) [%] | growth at 10 µM (K562) [%] | TGI (TK-10) [µM] | CC50 (TK-10) [µM] | growth at 10 µM (A498) [%] | growth at 10 µM (HOP-62) [%] | growth at 10 µM (M14) [%] | GI50 (EKVX) [µM] | TGI (EKVX) [µM] | CC50 (EKVX) [µM] | growth at 10 µM (NCI-H322M [3]) [%] | growth at 10 µM (OVCAR-5 [4]) [%] | growth at 0.001 µM (SF-295) [%] | growth at 10 µM (UACC-257) [%] | growth at 1 µM (BT-549 [5]) [%] | growth at 10 µM (SNB-75) [%] | growth at 0.001 µM (SK-MEL-2) [%] | growth at 0.01 µM (SK-OV-3 [6]) [%] | growth at 10 µM (Malme-3M) [%] | also measured
COc1cc(C)cc(-c2c(-c3ccnc(-c4ccc(N(C)C)cc4)c3)cnn2CC#N)c1 | 37 | 53 | -5 | > 100 | > 100 | 7 | 14.9 | -7 | 0.29 | > 100 | > 100 | 58.9 | 97 | 83 | 83.8 | -29 | -21.1 | 97 | 47 | 103 | GI50 (TK-10): 0.636 µM; growth at 10 µM (SF-539): 2%; growth at 10 µM (OVCAR-4): 26%; growth at 10 µM (NCI-H322M [7]): 21%; growth at 0.1 µM (UO-31): 45%; inhibition of growth at 10 µM [8]: 88.4%; growth at 0.1 µM (OVCAR-3): -20%; growth at 0.1 µM (BT-549 [9]): -18%; growth at 10 µM (ACHN): 22.1%; growth at 0.01 µM (HOP-92): -9%; growth at 0.001 µM (SN12C): 97%; growth at 10 µM (BT-549 [10]): -26.5%; growth at 0.01 µM (SK-MEL-28): 20%
COc1cc(C)cc(-c2nn(CC#N)cc2-c2ccc(-c3cccc(C(C)=O)c3)nc2)c1 | 104 | 68 | 9 | 11.5 | > 100 | -55 | 32.1 | -43 | 3.98 | 50.7 | > 100 | 64.8 | -18 | 99 | 50.8 | 5 | -23.9 | 89 | 101 | 60.5 | GI50 (TK-10): 3.28 µM; growth at 10 µM (SF-539): -48%; growth at 10 µM (OVCAR-4): 31.7%; growth at 10 µM (NCI-H322M [7]): -10%; growth at 0.1 µM (UO-31): 79%; inhibition of growth at 10 µM [8]: 78.7%; growth at 0.1 µM (OVCAR-3): 66%; growth at 0.1 µM (BT-549 [9]): 85%; growth at 10 µM (ACHN): 35.4%; growth at 0.01 µM (HOP-92): 80%; growth at 0.001 µM (SN12C): 92%; growth at 10 µM (BT-549 [10]): 25.4%; growth at 0.01 µM (SK-MEL-28): 93%
COc1cc(C)cc(-c2c(-c3ccnc(-c4ccc(C(C)=O)cc4)c3)cnn2CC#N)c1 | 102 | 89 | 15 | > 100 | > 100 | 27 | 78.1 | 2 | 5.8 | > 100 | > 100 | 104 | 72 | 98 | 92.8 | 17 | 57.9 | 92 | 98 | 103 | growth at 10 µM (SF-539): -34%; growth at 10 µM (OVCAR-4): 80.2%; growth at 10 µM (NCI-H322M [7]): 70%; growth at 0.1 µM (UO-31): 78%; inhibition of growth at 10 µM [8]: 33.4%; growth at 0.1 µM (OVCAR-3): 92%; growth at 0.1 µM (BT-549 [9]): 82%; growth at 10 µM (ACHN): 70%; growth at 0.01 µM (HOP-92): 69%; growth at 0.001 µM (SN12C): 94%; growth at 10 µM (BT-549 [10]): 60%; growth at 0.01 µM (SK-MEL-28): 94%
Cc1cc(O)cc(-c2nn(CC#N)cc2-c2ccnc(-c3ccc(N(C)C)cc3)c2)c1 | 101 | 97 | -6 | 57.8 | > 100 | -33 | 36.5 | -75 | 3.92 | 92.8 | > 100 | 94.1 | -18 | 93 | 54.1 | 4 | -12.8 | 94 | 98 | 75 | GI50 (TK-10): 8.4 µM; growth at 10 µM (SF-539): -71%; growth at 10 µM (OVCAR-4): 29.9%; growth at 10 µM (NCI-H322M [7]): -11%; growth at 0.1 µM (UO-31): 82%; inhibition of growth at 10 µM [8]: 65.3%; growth at 0.1 µM (OVCAR-3): 85%; growth at 0.1 µM (BT-549 [9]): 87%; growth at 10 µM (ACHN): 31.2%; growth at 0.01 µM (HOP-92): 85%; growth at 0.001 µM (SN12C): 97%; growth at 10 µM (BT-549 [10]): 31.8%; growth at 0.01 µM (SK-MEL-28): 94%
COc1cc(C)cc(-c2nn(CC#N)cc2-c2ccnc(-c3ccc(N(C)C)cc3)c2)c1 | -6 | 79 | 3 | 78.9 | > 100 | -33 | 18.9 | -16 | 0.696 | > 10 | > 100 | 41.1 | 15 | 93 | 68.2 | -10 | -25.5 | 117 | 102 | 82 | GI50 (TK-10): 0.101 µM; growth at 10 µM (SF-539): -38%; growth at 10 µM (OVCAR-4): 17.1%; growth at 10 µM (NCI-H322M [7]): 27%; growth at 0.1 µM (UO-31): 39%; inhibition of growth at 10 µM [8]: 92.3%; growth at 0.1 µM (OVCAR-3): -51%; growth at 0.1 µM (BT-549 [9]): 66%; growth at 10 µM (ACHN): 16%; growth at 0.01 µM (HOP-92): 93%; growth at 0.001 µM (SN12C): 100%; growth at 10 µM (BT-549 [10]): -28.5%; growth at 0.01 µM (SK-MEL-28): 102%
